# Screening results (PubChem)
# BB579 growth dn – yeast BB579 growth reduction in restrictive medium; S. cerevisiae BB579 growth, OD615, 48 h; 0.51% of 140,000 active; inhibition, % at 10 µM;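 active = inhibition above a set limit, 3 SD over the mean compound inhibition, cut at about 44% in these data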
#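 Detection: OD615 turbidity measurement; Material: Saccharomyces cerevisiae DeaD strain BB579, replicative lifespan model yeast; Timing: 48 h exposure, 30 °C; Doses: single 10 µM dose; Medium: CSMM-D restrictive synthetic medium containing dextrose (glucose); Controls: amphotericin B at 10 µg/mL as positive control.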
# RAM network inh – yeast RAM network inhibition; S. cerevisiae dse1pr::URA3 reporter, 5-FOA growth OD615, 2 d; analog-sensitive cbk1-as2 kinase mutant strain; inhibition, % at 50 µM; 1.8% of 190,000 active;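 active = inhibition above a set limit, 3 SD over mean compound inhibition, cut at about 8.4% in these data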;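 note: inhibition rescues growth on 5-FOA so higher OD means more RAM inhibition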
# Yeast lifespan up – extends the lifespan of yeast; S. cerevisiae growth with nicotinamide, OD615; deaD strain in restrictive glucose medium; inhibition of the nicotinamide effect, % at 10 µM; 0.68% of 130,000 active;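 active = inhibition above a set limit, placed 3 SD over the median of all compounds, cut at about 26% in these data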
#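 assay system = DeaD-strain S. cerevisiae | buffer or medium = restrictive glucose medium | reagent = 1.5 mM nicotinamide | compound = 10 µM single point, 0.25% DMSO | incubation = 48 h compound exposure at 30 °C, humidified | signal = OD615 measurement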
# A number is an active result; 0 = inactive; - = no result given. A selection: hits, their analogues and other compounds. The true share with any hit is near 2.6%.
SMILES,BB579 growth dn,RAM network inh,Yeast lifespan up
CCOC(=O)C1(Cc2ccc(Cl)cc2)CCN(C(=O)c2cscn2)CC1,-,0,-
O=C(CC1SC(N2CCOCC2)=NC1=O)Nc1cc([N+](=O)[O-])ccc1Cl (stereo unspecified),-,0,-
Cn1c(CCCOc2ccc(Cl)cc2Cl)nnc1SCC(=O)Nc1ccc(F)c(Cl)c1,0,9.0,0
Cc1ccc(N2C(=O)CC(Cc3cc(C)cc(C)c3)C2=O)cc1 (stereo unspecified),-,0,-
O=C(Nc1ccc(Cl)cc1)c1csc(-c2ccccc2)n1,0,9.7,0
Cc1ccc(NC(=O)C2C(c3ccccc3)C=CC(c3ccccc3)C2C(=O)O)cc1 (stereo unspecified),0,0,30.4
CCc1nnc(NS(=O)(=O)c2ccc(N3C(=O)c4ccc(C(=O)O)cc4C3=O)cc2)s1,-,0,-
CCOC(=O)c1cnc(SC)nc1Oc1cccc(NC(=O)c2ccc(Cl)cc2)c1,0,0,0
Fc1cccc(CN2CCN(Cc3nc(CCc4ccccc4)no3)CC2)c1,-,0,-
CCOC(=O)c1c(-c2ccccc2)csc1NC(=O)COc1ccc2c(C)cc(=O)oc2c1,0,0,0
CC(C)(C)N1C(=O)c2ccc(C(=O)Nc3ccc(-c4nc5ccccc5[nH]4)cc3)cc2C1=O,0,0,0
CCOC(=O)c1ccc(N=C2SC(C(=O)NCCc3ccccc3)CC(=O)N2C)cc1 (stereo unspecified),-,9.5,-
COc1ccc(C(=O)Nc2cc(C)on2)cc1S(=O)(=O)N1CC(c2ccccc2)CC1=O (stereo unspecified),-,0,-
COc1ccc(C(=O)O/N=C(\N)Cc2ccc(Cl)cc2)cc1OC,0,0,0
O=c1ccn(-c2cccc(C(F)(F)F)c2)nc1-c1ccn(-c2cccc(Cl)c2)n1,0,0,0
COc1ccc(S(=O)(=O)CCC(=O)N2CCN(c3ccc(F)cc3)CC2)cc1,-,10,-
COc1ccc(-c2cnnn2-c2ccc(NC(=O)c3ccc(S(=O)(=O)N4CCCCC4)cc3)cc2)cc1,0,9.8,0
COc1ccc(C(=O)N2CCC(=O)N(C(CO)Cc3ccccc3)CC2)cc1 (stereo unspecified),0,0,0
CCOC(=O)CN(Cc1sccc1C)C(=O)Nc1ccc(OCC)cc1,0,0,0
Oc1c(N=Nc2ccccn2)ccc2ccccc12,96,0,0
COc1ccc(-c2csc(/C(C#N)=C\c3cccc([N+](=O)[O-])c3)n2)cc1,0,0,0
CCCCOC(=O)n1c(=O)oc2cc(S(=O)(=O)N3CCCCC3)ccc21,0,0,68
CCOC(=O)c1c(NC(=O)C(C)Sc2cccc[n+]2[O-])sc2c1CCN(Cc1ccccc1)C2 (stereo unspecified),91.0,0,0
O=C(CNc1ccccc1)N/N=C/c1c[nH]c2ccccc12,0,0,0
COc1ccc(S(=O)(=O)n2nc(OC(C)=O)cc2N)cc1,-,0,-
SMILES,BB579 growth dn,RAM network inh,Yeast lifespan up
O=C(NCCCCNC(=O)C(F)(F)F)C(F)(F)F,-,0,-
COc1ccc2nc(Cl)c(C#N)cc2c1,-,0,-
COc1ccc2c([N+](=O)[O-])c(Cl)[nH]c2c1,-,0,-
Cn1c(CCCOc2ccc(Cl)cc2Cl)nnc1SCC(=O)Nc1cccc(F)c1,0,0,0
CCOc1ccc(S(=O)(=O)Nc2ccccc2C(=O)Nc2ccccc2N2CCOCC2)cc1,0,8.8,0
O=C(Nc1nc2c(s1)CCCC2)Oc1ccccc1,0,0,0
CCCn1c2c(c(O)c(C(=O)Nc3ccc(OC)cc3)c1=O)CCCC2,0,9.2,0
COc1ccccc1NC(=O)c1ccc2nc(-c3ccccc3)c(-c3ccccc3)nc2c1,0,0,0
O=C(Oc1ccc(Br)cc1C(=S)N1CCCC1)c1ccccc1Cl,0,0,0
CC(C)(C)c1cc[n+](CC(=O)Nc2cc(C(F)(F)F)ccc2N2CCOCC2)cc1,-,0,-
C/C(=N/NC(=O)Cc1ccccc1)c1ccc(C)s1,0,0,0
Cc1cccc(-c2nsc(SCC(=O)c3ccc(Cl)cc3)n2)c1,0,0,0
CSc1cccc(NC(=O)CCCOc2ccc(Cl)cc2Cl)c1,0,11.1,0
O=C(O)C(Cc1ccccc1)N1C(=O)c2ccccc2C1=O (stereo unspecified),0,0,0
CN(C)C=NC(=O)c1ccc(N2CCN(c3ncc(C(F)(F)F)cc3Cl)CC2)cc1,0,9.0,0
Cc1n[nH]c(=O)n1-c1cccc(C(F)(F)F)c1,0,0,74.8
CCC(C)N(C)C1CCN(C(=S)Nc2cccc(SC)c2)CC1 (stereo unspecified),-,0,-
O=C(/C=C/NNC(=O)c1cccc(Br)c1)c1cccc(Br)c1,0,0,27.5
CC1CCN(S(=O)(=O)c2ccc(C(=O)Nc3ccccc3-c3nc4ccccc4[nH]3)cc2)CC1,0,0,0
CCCC(=O)Nc1sc2c(c1C(=O)Nc1ccccn1)CCCC2,-,0,-
c1ccc(-c2c3ccccc3nc3[nH]c4ccccc4c23)cc1,0,0,0
CNC(=O)c1sc(N2N=C3/C(=C/c4ccccc4)CCCC3C2c2ccccc2)nc1C (stereo unspecified),0,9.9,0
COC(=O)C1=C(C)N(Cc2cccnc2)C(=O)/C1=C\c1sccc1C,-,0,-
CSc1ccc(/C=C(\C(=O)O)c2ccc(S(=O)(=O)N3CCCCC3)s2)cc1,0,10.4,0
Cc1cc(C)c2nc(NC(=O)[C@@H](NC(=O)c3cccc(S(=O)(=O)N4CCOCC4)c3)C(C)C)sc2c1,0,0,0
SMILES,BB579 growth dn,RAM network inh,Yeast lifespan up
O=C(C/C=N/OCc1c(Cl)cccc1Cl)c1cnc(-c2ccccc2)s1,0,0,0
COc1ccc(C2CC(C)(c3ccc(OC)cc3OC)Nc3ccccc3N2)c(OC)c1 (stereo unspecified),-,0,-
O=c1cc(O)c2c(=O)n(Cc3ccccc3)c3ccccc3c2o1,-,0,-
C=C(C)CN(CC)C(=O)COc1ccc(S(=O)(=O)Nc2ccc(OC)cc2)cc1,0,0,108.5
CCOC(=O)CSc1c(-c2ccc(Cl)cc2)[nH]c2ccccc12,0,0,0
O=C(NCc1ccc(C(=O)O)cc1)OCc1ccccc1,-,0,-
COCCN(CCOC)S(=O)(=O)c1ccc(C(=O)Nc2sc3c(c2C(N)=O)CCCCC3)cc1,0,0,40.0
CCOc1ccc(NS(=O)(=O)c2ccc(NS(=O)(=O)c3ccc(SC)cc3)cc2)cc1,0,8.9,0
Cc1cccc(-c2nnc3n2N=C(c2ccccc2Br)CS3)c1,0,0,0
CCCNCC1C(Oc2ccc(Cl)cc2)C(=O)N1c1ccccc1C (stereo unspecified),0,0,0
COc1ccc(C(=O)NC2(C(F)(F)F)C(=O)Nc3c2c(=O)[nH]c(=O)n3CCc2ccc(OC)c(OC)c2)cc1 (stereo unspecified),0,0,0
Cc1c(O)c2c(=O)n(-c3ccccc3)c(-c3ccccc3)cc2oc1=O,0,0,0
Cc1ccc(N(CC(=O)NCCSc2ccccn2)S(C)(=O)=O)cc1,-,0,-
N#C/C(=C\Nc1ccccc1SC(F)(F)F)c1nc(-c2ccc(F)cc2)cs1,0,0,0
Cc1cc(C)cc(NS(=O)(=O)c2ccc(NC(=O)C3CCCCC3C(=O)O)cc2)c1 (stereo unspecified),0,0,0
N#C/C(=N\Nc1ccccc1F)c1nc(-c2ccccc2)cs1,-,9.8,-
O=C(Cc1cccs1)NCCSc1c(-c2ccc(Cl)cc2)[nH]c2ccccc12,0,8.9,0
